Reference: ChEMBL document CHEMBL1123289, “Structure-activity relationships of dopaminergic 5-hydroxy-2-aminotetralin derivatives with functionalized N-alkyl substituents” (J Med Chem, 1986)

Experiments:
[1] = biological target: T1, Dopamine receptor (Rattus norvegicus) (UniProt P25115+P19020+P30729+P18901+P61169); experiment: Evaluation for contralateral turning in 6-hydroxy-dopamine-lesioned rats administered intraperitoneally at the dose 1 mg/kg total turnings; assay type: functional, organism-based; set-up: dose 1 mg/kg
Summary of the method: (§1)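 Rats carrying a unilateral lesion of the nigrostriatal pathway were scored for induced turning toward the side contralateral to the lesion, using an Ungerstedt-type rotation procedure.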

[2] = biological target: T1, Dopamine receptor (Rattus norvegicus); experiment: Evaluation for contralateral turning in 6-hydroxy-dopamine-lesioned rats administered intraperitoneally at the dose 1 mg/kg duration; assay type: functional, organism-based; set-up: dose 1 mg/kg; summary of the method: as §1
[3] = biological target: T1, Dopamine receptor (Rattus norvegicus); experiment: Evaluation for contralateral turning in 6-hydroxy-dopamine-lesioned rats administered intraperitoneally at the dose 1 mg/kg Maximum intensity (turnings/min); assay type: functional, organism-based; set-up: dose 1 mg/kg; summary of the method: as §1
[4] = Dopamine receptor binding affinity by displacing the radioligand [3H]-dopamine from dopamine receptor.; set-up: species or system Bos taurus
Summary of the method: (§2)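 Radioligand displacement was run on membrane fractions from calf caudate nucleus, with [3H]DA or [3H]spiroperidol as the labelled ligand.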

[5] = Dopamine receptor binding affinity by displacing the radioligand [3H]spiroperidol from dopamine receptor.; set-up: species or system Bos taurus; summary of the method: as §2
[6] = system: Rattus norvegicus; experiment: Compound was evaluated for the contralateral turning in 6-hydroxy-dopamine-lesioned rats administered intraperitoneally at the dose 1 mg/kg; assay type: functional; conditions: route intraperitoneal; summary of the method: as §1

Structure (SMILES)	Total turnings [1]	Duration [2] [h]	Max intensity [3] [turns min-1]	IC50 [4] [µM]	IC50 [5] [µM]	Duration [6] [h]	Max intensity [6] [turns min-1]	Total turnings [6]
CN1C[C@@H](CC#N)C[C@@H]2c3cccc4[nH]cc(c34)C[C@H]21 [DELERGOTRILE]	2610	> 7	14.4	0.265	0.52	–	–	–
CCCN(CCCN=[N+]=[N-])C1CCc2c(O)cccc2C1 (stereo not drawn)	1860	7	6.7	0.058	0.53	–	–	–
CCCN(CCC)C1CCc2c(O)cccc2C1 (stereo not drawn) [5-OH-DPAT]	2540	6	22.7	0.049	1.35	–	–	–
CCCN(CCCC#N)C1CCc2c(O)cccc2C1 (stereo in doubt; 3) [listing 1 of 2 here]	1170	3	10.3	–	–	–	–	–
CCN(CCCC#N)C1CCc2c(O)cccc2C1 (stereo not drawn)	< 150	–	–	0.068	0.92	–	–	–
CCCN(CCCC(=O)NC)C1CCc2c(O)cccc2C1 (stereo not drawn)	–	–	–	0.038	0.825	6	6.4	413
CCCN(CCCOC)C1CCc2c(O)cccc2C1 (stereo not drawn)	347	2	7.4	0.15	2.2	–	–	–
CCCN(CCCC#N)C1CCc2c(O)cccc2C1 (stereo in doubt; (-)-3) [listing 2 of 2 here]	–	–	–	0.037	0.37	–	–	–
CCCN(CCCS(C)(=O)=O)C1CCc2c(O)cccc2C1 (stereo not drawn)	–	–	–	0.11	1.86	1	5.7	531
CCCN(CCCC#N)C1CCc2c(O)cccc2C1 (stereo in doubt; 3) [listing 2 of 2 here]	–	–	–	0.035	0.79	–	–	–
CCCN(CCCSC)C1CCc2c(O)cccc2C1 (single isomer, unassigned; (-)) [listing 2 of 2 here]	3590	7	15.2	–	–	–	–	–
C=CCCCN(CCC)C1CCc2c(O)cccc2C1 (stereo not drawn)	1740	7	7.7	0.048	0.4	–	–	–
CCCN(CCCNS(=O)(=O)N(C)C)C1CCc2c(O)cccc2C1 (stereo not drawn)	–	–	–	0.1	0.37	4	7.6	857
CN(CCCC#N)C1CCc2c(O)cccc2C1 (stereo not drawn)	< 150	–	–	0.5	3.5	–	–	–
CCCN(CCCCC#N)C1CCc2c(O)cccc2C1 (stereo not drawn)	1460	4	10.8	0.091	1.5	–	–	–
CCCN1C[C@H](CSC)C[C@@H]2c3cccc4[nH]cc(c34)C[C@H]21 [PERGOLIDE]	1800	> 7	9.7	0.018	0.145	–	–	–
CCN(CC)S(=O)(=O)N[C@H]1C[C@@H]2c3cccc4[nH]cc(c34)C[C@H]2N(C)C1 [ETISULERGINE]	–	–	–	0.12	0.025	>7	11.8	3688

Further lines, with some results ahead:

Total turnings [1]	Duration [2] [h]	Max intensity [3] [turns min-1]	IC50 [4] [µM]	IC50 [5] [µM]	Structure (SMILES)	Duration [6] [h]	Max intensity [6] [turns min-1]	Total turnings [6]
3260	6	12	–	–	CCCN(CCCC#N)C1CCc2c(O)cccc2C1 (stereo in doubt; (-)-3) [listing 1 of 2 here]	–	–	–
1980	7	9.8	–	–	CCCN(CCCSC)C1CCc2c(O)cccc2C1 (stereo in doubt; 12) [listing 1 of 2 here]	–	–	–
656	5	6.6	0.048	0.14	CCCN(CCCc1ccccc1)C1CCc2c(O)cccc2C1 (stereo not drawn)	–	–	–
721	3	10.2	0.185	1.45	CCCN(CCCO)C1CCc2c(O)cccc2C1 (stereo not drawn)	–	–	–
–	–	–	0.077	0.525	CCCN(CCCNC(=O)OCC)C1CCc2c(O)cccc2C1 (stereo not drawn)	5	10.4	1216
< 150	–	–	0.13	7.5	CCCN(CCC#N)C1CCc2c(O)cccc2C1 (stereo not drawn)	–	–	–
–	–	–	0.038	0.23	CCCN(CCCSC)C1CCc2c(O)cccc2C1 (single isomer, unassigned; (-)) [listing 1 of 2 here]	–	–	–
–	–	–	0.19	1.8	CCCN(CCCNC(C)=O)C1CCc2c(O)cccc2C1 (stereo not drawn)	4	1.6	159
–	–	–	0.14	0.91	CCCN(CCCC(=O)OC)C1CCc2c(O)cccc2C1 (stereo not drawn)	–	–	<150
–	–	–	2	4.58	CCCN(CCCN)C1CCc2c(O)cccc2C1 (stereo not drawn)	–	–	–
–	–	–	0.22	1.3	CCCN(CCCNC(=O)N(CC)CC)C1CCc2c(O)cccc2C1 (stereo not drawn)	–	–	–
2660	7	12.5	0.046	1.02	CCCN(CCCCl)C1CCc2c(O)cccc2C1 (stereo not drawn)	–	–	–
–	–	–	0.043	0.22	CCCN(CCCSC)C1CCc2c(O)cccc2C1 (stereo in doubt; 12) [listing 2 of 2 here]	–	–	–
1520	6	8.7	0.04	0.18	CCCN(CCc1ccccc1)C1CCc2c(O)cccc2C1 (stereo not drawn)	–	–	–
–	–	–	0.49	3.5	CCCN(CCCC#N)C1CCc2c(O)cccc2C1 (single isomer, unassigned; (+))	–	–	–
–	–	–	0.041	0.22	CCCN(CCNS(=O)(=O)N(CC)CC)C1CCc2c(O)cccc2C1 (stereo not drawn)	3	7.8	1015
